Nine molecules from ChEMBL document CHEMBL3763100, “Structure-guided design of new indoles as negative allosteric modulators (NAMs) of N-methyl-D-aspartate receptor (NMDAR) containing GluN2B subunit” (Bioorg Med Chem, 2016) can be followed below.

Assay [1] deals with Mus musculus. Briefly: Anticonvulsant activity in DBA/2 mouse assessed as prevention of audiogenic seizures at 100 umol/kg, ip administered 30 mins prior to testing. It counts as functional, organism-based. A digest of the protocol:
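DBA/2 mice genetically prone to sound-induced seizures (8-12 g, 22-25 days old), groups of 10 of either sex. Dosed ip in fresh 50% DMSO/50% sterile saline, or vehicle alone. After 30 min, 60 s habituation under a dome, then auditory stimulus (12-16 kHz, 109 dB) for 60 s or until tonic extension. Latency to and incidence of wild running, clonus, tonic phases were scored; incidence compared by Fisher's exact test.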

In assay [2] the target is Glutamate receptor ionotropic, NMDA 2B (Rattus norvegicus) (UniProt Q00960). Briefly: Displacement of [3H]ifenprodil from Wistar rat cerebral cortex GluN2B receptor at 0.1 uM after 120 mins relative to control. It counts as tissue-based. A digest of the protocol:
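Male Wistar-derived rat cerebral cortex membranes (175 ± 25 g rats) in Tris-HCl pH 7.4. […] Filtration, washing and counting followed. Test compounds were run at three concentrations in duplicate, with 0.1 μM used for % inhibition.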
(In general: In a radioligand displacement assay an active substance lowers the binding of a labelled ligand.)

In assay [3] the target is Glutamate receptor ionotropic, NMDA 2B (Rattus norvegicus, UniProt Q00960). Nature of the assay: Displacement of [3H]ifenprodil from Wistar rat cerebral cortex GluN2B receptor after 120 mins. In kind it is tissue-based.
Chain of Glutamate receptor ionotropic, NMDA 2B (Q00960 whole entry): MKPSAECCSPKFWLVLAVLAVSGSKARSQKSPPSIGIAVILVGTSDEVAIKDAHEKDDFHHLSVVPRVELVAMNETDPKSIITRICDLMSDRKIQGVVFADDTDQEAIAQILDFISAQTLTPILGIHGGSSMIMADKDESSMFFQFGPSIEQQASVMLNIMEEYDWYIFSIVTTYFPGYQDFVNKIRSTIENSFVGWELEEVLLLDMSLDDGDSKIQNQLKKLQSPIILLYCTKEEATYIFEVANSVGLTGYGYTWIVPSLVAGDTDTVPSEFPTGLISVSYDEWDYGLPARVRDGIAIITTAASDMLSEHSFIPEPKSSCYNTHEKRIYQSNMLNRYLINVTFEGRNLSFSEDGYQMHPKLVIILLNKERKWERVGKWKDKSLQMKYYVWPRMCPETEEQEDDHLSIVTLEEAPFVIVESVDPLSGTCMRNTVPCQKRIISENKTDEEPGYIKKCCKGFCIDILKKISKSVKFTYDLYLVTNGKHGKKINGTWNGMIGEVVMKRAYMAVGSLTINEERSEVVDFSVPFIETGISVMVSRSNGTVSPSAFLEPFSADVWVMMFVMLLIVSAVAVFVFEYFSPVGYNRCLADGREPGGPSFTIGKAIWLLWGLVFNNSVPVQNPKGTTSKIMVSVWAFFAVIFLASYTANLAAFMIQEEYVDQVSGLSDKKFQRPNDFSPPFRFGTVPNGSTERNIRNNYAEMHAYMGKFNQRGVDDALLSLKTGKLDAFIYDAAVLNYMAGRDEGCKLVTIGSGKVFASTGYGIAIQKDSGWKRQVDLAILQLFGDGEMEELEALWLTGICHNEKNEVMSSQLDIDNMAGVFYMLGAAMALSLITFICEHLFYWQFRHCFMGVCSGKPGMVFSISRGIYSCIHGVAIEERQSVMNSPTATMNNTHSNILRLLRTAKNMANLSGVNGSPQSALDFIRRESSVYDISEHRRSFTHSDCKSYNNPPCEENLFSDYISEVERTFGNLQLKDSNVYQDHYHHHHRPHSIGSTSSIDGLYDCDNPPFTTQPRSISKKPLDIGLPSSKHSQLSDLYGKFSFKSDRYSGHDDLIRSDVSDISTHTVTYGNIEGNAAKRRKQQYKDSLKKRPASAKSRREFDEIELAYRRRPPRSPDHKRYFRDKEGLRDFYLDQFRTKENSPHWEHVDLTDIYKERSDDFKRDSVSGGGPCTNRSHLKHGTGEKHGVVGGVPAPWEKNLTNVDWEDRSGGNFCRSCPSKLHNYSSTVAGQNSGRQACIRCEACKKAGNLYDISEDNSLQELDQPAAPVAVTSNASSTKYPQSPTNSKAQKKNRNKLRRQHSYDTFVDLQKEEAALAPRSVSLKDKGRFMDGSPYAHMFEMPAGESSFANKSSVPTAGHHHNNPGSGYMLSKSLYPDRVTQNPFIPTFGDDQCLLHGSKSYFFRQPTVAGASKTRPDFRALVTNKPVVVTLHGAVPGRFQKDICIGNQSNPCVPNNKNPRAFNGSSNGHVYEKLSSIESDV
Assay [4] addresses Glutamate receptor ionotropic, NMDA 2B (Rattus norvegicus) (UniProt Q00960). Nature of the assay: Displacement of [3H]ifenprodil from Wistar rat cerebral cortex GluN2B receptor at 0.1 uM relative to control.

SMILES strings stand for the structures. Calls of active or inactive are those of the source. The calls are words filed in the database; no cut-off is given here. A value given as a limit tells only on which side of the number the result lay.

Chain of Glutamate receptor ionotropic, NMDA 2B (Rattus norvegicus) (Q00960 27-1482 limits assumed): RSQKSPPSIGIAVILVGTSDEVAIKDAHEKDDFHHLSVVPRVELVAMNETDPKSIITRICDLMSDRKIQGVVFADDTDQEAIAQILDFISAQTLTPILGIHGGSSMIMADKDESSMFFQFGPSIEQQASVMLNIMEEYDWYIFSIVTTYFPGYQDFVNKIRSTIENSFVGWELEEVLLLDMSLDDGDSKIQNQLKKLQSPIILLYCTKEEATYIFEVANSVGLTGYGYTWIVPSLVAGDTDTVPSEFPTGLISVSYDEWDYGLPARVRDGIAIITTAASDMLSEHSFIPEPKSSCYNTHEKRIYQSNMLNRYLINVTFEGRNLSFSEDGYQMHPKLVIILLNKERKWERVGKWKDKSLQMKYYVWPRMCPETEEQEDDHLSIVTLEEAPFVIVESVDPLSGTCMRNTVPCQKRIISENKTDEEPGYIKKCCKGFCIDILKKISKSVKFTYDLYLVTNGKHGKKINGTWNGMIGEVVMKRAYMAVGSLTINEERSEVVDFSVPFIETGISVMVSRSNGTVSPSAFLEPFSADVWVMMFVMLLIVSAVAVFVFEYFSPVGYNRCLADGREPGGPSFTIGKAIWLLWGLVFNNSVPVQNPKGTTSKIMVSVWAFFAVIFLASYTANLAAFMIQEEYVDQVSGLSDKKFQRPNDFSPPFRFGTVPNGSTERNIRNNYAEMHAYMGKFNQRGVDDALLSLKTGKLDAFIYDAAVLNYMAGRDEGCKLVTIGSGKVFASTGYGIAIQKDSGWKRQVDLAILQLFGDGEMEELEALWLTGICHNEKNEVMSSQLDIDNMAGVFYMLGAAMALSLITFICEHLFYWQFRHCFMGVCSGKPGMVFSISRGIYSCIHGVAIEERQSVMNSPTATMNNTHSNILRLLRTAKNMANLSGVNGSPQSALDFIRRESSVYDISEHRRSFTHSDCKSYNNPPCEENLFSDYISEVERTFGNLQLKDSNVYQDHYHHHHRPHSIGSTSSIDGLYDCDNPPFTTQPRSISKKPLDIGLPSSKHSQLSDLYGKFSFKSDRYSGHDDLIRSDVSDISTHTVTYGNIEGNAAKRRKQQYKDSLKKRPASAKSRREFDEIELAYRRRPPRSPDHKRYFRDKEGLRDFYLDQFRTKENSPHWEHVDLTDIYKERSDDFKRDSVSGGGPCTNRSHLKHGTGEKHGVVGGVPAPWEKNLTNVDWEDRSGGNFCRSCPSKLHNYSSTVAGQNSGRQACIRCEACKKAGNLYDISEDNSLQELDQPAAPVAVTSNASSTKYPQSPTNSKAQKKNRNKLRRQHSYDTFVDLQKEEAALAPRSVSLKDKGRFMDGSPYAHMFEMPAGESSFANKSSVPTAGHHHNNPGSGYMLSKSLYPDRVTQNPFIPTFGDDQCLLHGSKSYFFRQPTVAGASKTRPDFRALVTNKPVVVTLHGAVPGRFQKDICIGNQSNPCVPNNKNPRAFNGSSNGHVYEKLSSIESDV

For orientation: inhibition means the drop in the measured response relative to a control, in per cent. Lower therefore signals a response near the control. In general, IC50 refers to the concentration that inhibits the measured activity by half. Read a high IC50 as weaker potency in that assay. Consider `CCc1ccc(CC2CCN(CC(=O)c3c[nH]c4ccc(O)cc34)CC2)cc1`, for which the outcome in assay [1] was inactive. This molecule yielded an inhibition in assay [2] of 75%. The molecule further yielded an IC50 in assay [3] of 71 nM.
In assay [2], `Cc1ccc(CC2CCN(CC(=O)c3c[nH]c4ccc(O)cc34)CC2)cc1C` returned an inhibition of less than 5%. In addition, in assay [3], the IC50 came out at 3330 nM.
The molecule `O=C(CN1CCC(Cc2ccccc2)CC1)c1c[nH]c2ccc(O)cc12` yielded an inhibition in assay [4] of 75%.
In assay [2], `O=C(Cc1c[nH]c2ccc(O)cc12)N1CCC(Cc2ccc(F)cc2)CC1` displayed an inhibition of 19%.
On to `Oc1ccc2[nH]cc(CCN3CCC(Cc4ccccc4)CC3)c2c1`, for which the inhibition in assay [2] was 42%.
The same measure, in the same setting: in the case of `O=C(Cc1c[nH]c2ccc(O)cc12)N1CCC(Cc2ccccc2)CC1` it was 5%; in that of `O=C(CN1CCC(Oc2ccccc2)CC1)c1c[nH]c2ccc(O)cc12`, 9%.
As to `COc1ccc(CC2CCN(CC(=O)c3c[nH]c4ccc(O)cc34)CC2)cc1`, the inhibition in assay [2] is 16%. This molecule came in with an IC50 in assay [3] of 1280 nM.
As to `Cc1ccc(CC2CCN(CC(=O)c3c[nH]c4ccc(O)cc34)CC2)cc1`, the outcome in assay [1] was inactive. For the same molecule, the inhibition in assay [2] is 66%. Besides, the IC50 in assay [3] came to 83 nM.
